{"data": "Measured values collected from several papers", "medium": "plasma"}
{"SMILES": "CC(C)n1cc(C#N)c2cc(-n3cc(C(=O)O)cn3)ccc21", "system": "human", "conditions": "oral, 200 mg, single dose, fasted, healthy volunteers", "half-life [h]": 13.3}
{"SMILES": "CC(C)(Sc1ccncc1-c1ccc(C#N)c2ccccc12)C(=O)O", "system": "male human", "conditions": "oral, 20 mg, single dose, fed, healthy volunteers", "half-life [h]": 13.8}
{"SMILES": "COCCOc1cnc2ccn([C@H](C)c3nnc4c(F)cc(-c5cnn(C)c5)cn34)c(=O)c2c1", "system": "human", "conditions": "oral, 150 mg, multiple doses, once daily, patients", "half-life [h]": 9.9}
{"SMILES": "COc1cc(C(=O)NC2CCN(C)CC2)c(F)cc1Nc1ncc(C(F)(F)F)c(Oc2cccc3c2C(=O)N(C)C3)n1", "system": "human", "conditions": "oral, 300 mg, multiple doses, once daily, patients", "half-life [h]": 21.6}
{"SMILES": "CO[C@@H]1[C@H](OC(=O)N2CC(CCN3CCOCC3)C2)CC[C@]2(CO2)[C@H]1[C@@]1(C)O[C@@H]1CC=C(C)C", "system": "human", "conditions": "subcutaneous, 0.6 mg, single dose, healthy volunteers", "half-life [h]": 0.56}
{"SMILES": "CO[C@H]1CC[C@H](N2C(=O)CNc3ncc(-c4ccc(C(C)(C)O)nc4)nc32)CC1", "system": "human", "conditions": "oral, 60 mg, patients", "half-life [h]": 5.64}
{"SMILES": "Cn1cc(-c2ccc(S(=O)(=O)[C@@H]3C[C@@H](C(=O)NC4(C#N)CC4)N(C(=O)C4(C(F)(F)F)CC4)C3)c(C(F)(F)F)c2)cn1", "system": "human", "conditions": "oral, 300 mg, single dose, fasted, healthy volunteers", "half-life [h]": 16}
{"SMILES": "NS(=O)(=O)NCCNc1nonc1C(=NO)Nc1ccc(F)c(Br)c1", "system": "human", "conditions": "oral, 600 mg, multiple doses, twice daily, steady state, patients", "half-life [h]": 3.3}
{"SMILES": "CO[C@H]1/C=C\\C=C(/C)C(=O)NC2=CC(=O)C(NCCN(C)C)=C(C[C@@H](C)C[C@H](OC)[C@H](O)[C@@H](C)/C=C(\\C)[C@@H]1OC(N)=O)C2=O", "system": "human", "conditions": "intravenous, patients, infusion", "half-life [h]": 22.3}
{"SMILES": "c1cnc2ccc(Nc3nc(NC4CC4)c4nc[nH]c4n3)cc2c1", "system": "human", "conditions": "oral, 800 mg/m², patients", "half-life [h]": 6}
{"SMILES": "CC(C)(O)c1ccccc1-c1ccc2[nH]c(/C=C/c3ccc(C(F)(F)F)cc3)nc2c1", "system": "male human", "conditions": "oral, 225 mg, single dose, fasted, healthy volunteers", "half-life [h]": 85.9}
{"SMILES": "C#C[C@]1(COP(=O)(O)OP(=O)(O)OP(=O)(O)O)O[C@@H](n2cnc3c(N)nc(F)nc32)C[C@@H]1O", "system": "human", "conditions": "oral, 400 mg, single dose", "half-life [h]": 143}
{"SMILES": "CCNCCCNC/C=C\\CNCCCNCC", "system": "human", "conditions": "intravenous, 200 mg, patients, infusion", "half-life [h]": 0.14}
{"SMILES": "C[C@@H](Nc1cc(F)cc(F)c1)c1cc(C(=O)N(C)C)cc2c(=O)cc(N3CCOCC3)oc12", "system": "human", "conditions": "oral, 120 mg, patients", "half-life [h]": 4.62}
{"SMILES": "COc1ccc([C@@H]2CN(C(=O)[C@@H](O)CO)C[C@@]2(C)[C@@H](C)O)cc1OC1CN(c2ccc(C)cn2)C1", "system": "human", "conditions": "oral, 0.1 mg, single dose, healthy volunteers", "half-life [h]": 9.74}
